# Assay results: paper PMC2646257 (Journal of medicinal chemistry, 2009)
# “And” between values parts separate entries of the source, which are not always exact repeats. Equal values may be shown once. Read-outs that look alike come from different tables or passages of the source.
# What was measured:
# [1] = mouse; cited from earlier work
# [2] = Plasma free fraction, monkey; assay type: in vitro ADME; settings: two monkeys, one value each (n = 9 and n = 3)
# Outline: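 Radioligand was added to plasma and placed on a centrifugal ultrafiltration unit. The unit was spun at 5000g, and all filter-unit components were counted for radioactivity to derive free fraction.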
# [3] = Radiochemical stability of formulated radioligand; assay type: physicochemical; settings: formulated [^18F]9
# [4] = Emergence of radiometabolites in monkey plasma in vivo; parameters: species or system rhesus monkey
# Outline: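 Three male rhesus monkeys (11–15 kg) received i.v. bolus radioligand during four PET scans: three baseline and one pre-block (PBR ligand 3 mg/kg i.v., 24 min before). Arterial blood was drawn periodically from the femoral artery into heparin tubes and centrifuged. Plasma (1 mL) was mixed with acetonitrile (1.5 mL) and centrifuged. Supernatant was analysed by radio-HPLC for % parent and radiometabolites. Plasma concentration was expressed as %SUV.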
# PBR [5] = assay: PET imaging in monkeys; assay type: in vivo, rhesus monkey; settings: monkey
# Outline: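 Male rhesus monkeys (11–15 kg) received an i.v. bolus of radioligand (2.76–5.80 mCi; 0.068–0.276 μg/kg) and were scanned up to 300 min. In pre-block, PBR ligand (3 mg/kg i.v.) was given 24 min before radioligand and imaging ran 120 min. In displacement, one monkey received 1.28 mCi, then 3 mg/kg i.v. at 60 min, with 240 min scanning. Uptake was given as %SUV. Images were co-registered with T1 1.5-T MRI.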
# [6] = Emergence of radiometabolites in rat plasma, brain and urine in vivo
# Outline: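 Four rats (277–623 g) were kept under 1.5% isoflurane in oxygen at 37 °C. Two received NCA radioligand i.v. (0.812 or 1.32 mCi; >1.39 Ci/μmol) and were killed at 30 or 95 min. Two received carrier-added radioligand (0.86 or 0.89 mCi; ~0.13 Ci/μmol; saline with 10% ethanol, 5% Tween 80), had 5 mL saline i.p. 30 min before, and were killed at 60 min with urine collected. Plasma was deproteinized. Brain was homogenized on ice in saline/acetonitrile plus water and centrifuged. Analysis was by radio-HPLC.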
# [7] = Stability to rat brain homogenate in vitro; assay type: in vitro ADME; settings: 37 °C, up to 60 min
# Outline: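 Excised rat brain (1.70 g) was homogenized in 3 mL saline, spiked with 5 μCi radioligand and incubated at 37 °C. Aliquots (n = 6) were taken periodically up to 60 min into acetonitrile, centrifuged and analysed by radio-HPLC for % parent and radiometabolites. A second brain, homogenized in saline/acetonitrile before spiking, served as reference.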
# [8] = Stability in sodium phosphate buffer; assay type: physicochemical; settings: sodium phosphate buffer (0.15 M, pH 7.4), room temperature
# Outline: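 Radioligand was incubated in 0.15 M sodium phosphate buffer, pH 7.4, at room temperature for 2 h and analysed by HPLC.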
# [9] = assay type: in vitro ADME, rat; settings: 30 min
# PBR [10] = settings: cited from earlier work
# [11] = LC-MS-MS search for metabolites in rat brain, urine and plasma in vivo
# Outline: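 Three rats under 1.5% isoflurane received non-radioactive test compound (2.26 ± 0.76 mg) via the penile vein over 9 min, in 0.9 mL saline with 10% ethanol and Cremophor EL or Tween 80. Urethras were clamped; saline 0.1 mL was given i.v. every 30 min. Blood and urine were taken at 60 or 115 min. Brain was homogenized twice in acetonitrile/water and spun at 10,000g for 10 min. Plasma was deproteinized with acetonitrile. Samples were stored at −70 °C and analysed by LC-MS-MS.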
# [12] = two rats, carrier-added, 60 min
structure (smiles),measurement,setting,value
COc1ccc(OC[18F])c(CN(C(C)=O)c2cc(F)ccc2Oc2ccccc2)c1 [[^18F]4],defluorination,[1],rapidly defluorinated
"COc1ccc(OC)c(CN(C(=O)C[18F])c2ccccc2Oc2ccccc2)c1 [[^18F]9, [^18F]N-fluoroacetyl-N-(2,5-dimethoxybenzyl)-2-phenoxyaniline]",plasma free fraction (fP),[2],3.5 ± 0.2% and 1.34 ± 0.1%
same,time radiochemically stable,[3],at least 4 h
same,time for radiometabolite to reach half of plasma radioactivity,"[4]; baseline, the one monkey also studied with pre-block",24 min
same,"minor radiometabolite, share of total plasma radioactivity","[4]; monkey plasma, all samples except one",≤ 4%
same,"peak plasma concentration of unchanged [^18F]9, pre-block versus baseline","[4]; monkey, %SUV, same monkey",~18 fold
same,time at which plasma is composed equally of radiometabolite and [^18F]9,"[4]; monkey, baseline experiments, n = 3",31.1 ± 14.7 min
same,time at which plasma is composed equally of radiometabolite and [^18F]9,"[4]; monkey, pre-block with 1 (3 mg/kg i.v.), 3 mg/kg",4.0 min and 4 min
same,"minor radiometabolite, share of total plasma radioactivity","[4]; one monkey, one plasma sample at 60 min after injection",8%
same,defluorination (uptake of radioactivity into skull),PBR [5]; PET images 60-120 min,does not defluorinate significantly
same,maximal brain uptake,"PBR [5]; choroid plexus of fourth ventricle, baseline, n = 4",371 ± 89 % SUV
same,proportion of brain radioactivity displaced,"PBR [5]; choroid plexus, 1 (3 mg/kg i.v.) given 60 min after [^18F]9",up to 90%
same,[^18F]9 as share of plasma radioactivity,"[6]; rat, NCA, mass dose 0.85 μg/kg, 30 min, n = 2",12.5%
same,"minor radiometabolite, share of total radioactivity","[6]; second rat, NCA, mass dose 3.78 μg/kg",< 5%
same,"minor radiometabolite, share of brain radioactivity",[6]; [12],< 5%
same,"minor radiometabolite, share of plasma radioactivity",[6]; [12],< 3%
same,"minor radiometabolite, share of urine radioactivity",[6]; [12],9.9 ± 2.2%
same,unchanged radioligand after incubation,[7],> 99.2%
same,time stable in buffer,[8],> 2 h
"O=C(C[18F])Nc1ccccc1Oc1ccccc1 [[^18F]11, [^18F]2-fluoro-N-(2-phenoxyphenyl)acetamide]",conversion into polar radiometabolite(s),[9]; rat brain homogenate,> 99.9%
same,conversion into polar radiometabolite(s),[9]; rat whole blood,> 99.9%
"COc1ccc(OC)c(CN(C(=O)CF)c2ccccc2Oc2ccccc2)c1 [compound 9, N-Fluoroacetyl-N-(2,5-dimethoxybenzyl)-2-phenoxyaniline]",selectivity for PBR,PBR [10],selective for PBR
same,unchanged 9 in urine by LC-MS-MS,[11],not detected
same,unchanged 9 in brain and plasma by LC-MS-MS,[11]; sampled at 115 min after administration,detected
